Assay [1] concerns the target T1, Adrenergic receptor alpha-2 (Rattus norvegicus, UniProt P22086+P19328+P22909).
T1 sequence (P22086 whole entry): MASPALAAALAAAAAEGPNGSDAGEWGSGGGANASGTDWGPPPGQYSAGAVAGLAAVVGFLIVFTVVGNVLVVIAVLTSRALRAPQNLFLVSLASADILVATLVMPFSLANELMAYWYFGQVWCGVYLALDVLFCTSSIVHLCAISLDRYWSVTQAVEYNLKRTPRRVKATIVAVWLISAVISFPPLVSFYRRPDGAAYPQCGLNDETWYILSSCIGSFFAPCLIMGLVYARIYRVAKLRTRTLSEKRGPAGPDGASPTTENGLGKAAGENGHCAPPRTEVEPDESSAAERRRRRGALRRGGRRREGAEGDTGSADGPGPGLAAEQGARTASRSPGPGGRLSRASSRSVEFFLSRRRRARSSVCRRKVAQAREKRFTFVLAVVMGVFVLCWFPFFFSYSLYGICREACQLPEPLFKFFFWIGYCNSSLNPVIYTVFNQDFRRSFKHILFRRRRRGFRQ
T1 sequence (P19328 whole entry): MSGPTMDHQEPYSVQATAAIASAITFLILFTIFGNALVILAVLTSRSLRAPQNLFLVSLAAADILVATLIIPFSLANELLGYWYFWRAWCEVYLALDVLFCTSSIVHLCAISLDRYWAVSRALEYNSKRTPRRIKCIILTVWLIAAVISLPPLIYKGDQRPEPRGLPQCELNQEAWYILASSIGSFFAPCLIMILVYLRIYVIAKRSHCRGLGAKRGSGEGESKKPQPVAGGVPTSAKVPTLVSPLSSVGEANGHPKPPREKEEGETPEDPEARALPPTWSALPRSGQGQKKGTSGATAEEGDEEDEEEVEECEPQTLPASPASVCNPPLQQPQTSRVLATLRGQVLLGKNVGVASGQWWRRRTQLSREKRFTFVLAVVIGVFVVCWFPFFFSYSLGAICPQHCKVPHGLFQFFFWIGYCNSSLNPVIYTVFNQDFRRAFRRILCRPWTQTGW
T1 sequence (P22909 whole entry): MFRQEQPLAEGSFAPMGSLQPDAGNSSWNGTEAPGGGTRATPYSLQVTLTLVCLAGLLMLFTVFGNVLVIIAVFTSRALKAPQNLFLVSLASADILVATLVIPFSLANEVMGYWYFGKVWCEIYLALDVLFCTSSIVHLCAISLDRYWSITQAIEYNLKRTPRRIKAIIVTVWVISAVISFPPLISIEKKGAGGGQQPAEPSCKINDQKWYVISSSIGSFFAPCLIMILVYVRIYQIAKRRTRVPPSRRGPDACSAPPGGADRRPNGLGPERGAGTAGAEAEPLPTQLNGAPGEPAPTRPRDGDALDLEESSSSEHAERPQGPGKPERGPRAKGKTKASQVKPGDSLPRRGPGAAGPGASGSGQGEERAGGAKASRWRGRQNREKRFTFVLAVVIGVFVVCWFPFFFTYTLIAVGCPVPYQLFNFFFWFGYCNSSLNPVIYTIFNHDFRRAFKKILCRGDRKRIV
Description: Binding affinity against alpha-2 adrenergic receptor was determined by the displacement of [3H]clonidine from rat brain cortical membranes. The format is cell membranes, Membrane.

The test system of a further assay is Mus musculus. Description: Antagonistic activity against clonidine-induced antinociception in mouse after po administration. The format is functional. A digest of the protocol:
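Swiss Webster mice (18–24 g), 10 per treatment. Test compound was given orally in 0.9% NaCl at 10 mL/kg. […] Mice were observed 5–10 min after PPQ, and those writhing at least 3 times were counted as percent reversal.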

For assay [2], the target named is T1, Adrenergic receptor alpha-2. Description: Alpha-2 adrenergic receptor antagonistic activity in rat vas deferens vs clonidin. The format is functional, tissue-based. The essentials: (§1)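 Vasa deferentia from Sprague-Dawley rats (180–250 g) mounted between platinum ring electrodes at 1 g resting tension in oxygenated Krebs at 37 °C. Single-pulse electrical stimulation (1 ms, 0.15 Hz, lowest voltage giving maximal contraction).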

Assay [3] has the same target. Nature of the assay: The compound was evaluated for the alpha-2 adrenergic receptor antagonistic activity in rat vas deferens vs clonidin. The format is functional, tissue-based. The essentials:
as §1

For assay [4] the target is unchanged. Nature of the assay: Alpha-2 adrenergic receptor agonistic activity in rat vas deferens.
Assay [5] has the same target. Description: Alpha-2 adrenergic receptor antagonistic activity in rat vas deferens vs clonidine. The format is functional, tissue-based.
Assay [6] has as its target T2, Adrenergic receptor alpha-2 (Rattus norvegicus) (UniProt P22086+P19328+P22909). Nature of the assay: The compound was evaluated for the alpha-2 adrenergic receptor antagonistic activity in rat vas deferens vs clonidin; l = compound contracted the tissue at 100nM, which is an alpha-1 agonist like response. The format is functional, tissue-based. To be noted: filed as agonist.

Assay [7] deals with T2, Adrenergic receptor alpha-2 (Rattus norvegicus). Nature of the assay: The compound was evaluated for the alpha-2 adrenergic receptor antagonistic activity in rat vas deferens vs clonidine; i = the compound contracted the tissue at 100 nM. The format is functional, tissue-based. To be noted: filed as agonist. A digest of the protocol:
as §1

By Ki is commonly meant the equilibrium dissociation constant of an inhibitor or competing ligand from its target. Higher therefore signals a looser hold on the target. The term ED50 denotes the dose that gives a 50% effect, or the effect in half of the subjects. High values mean weaker potency, low ones greater potency. For orientation: pA2 means a measure of antagonist potency on a negative log scale. Broadly, the IC50 is the concentration that gives 50% inhibition. Higher therefore signals a need for much substance.

Structures are written as SMILES.

For the compound `c1ccc(CCN2c3ccccc3CC2C2=NCCN2)cc1` (stereo not given), in assay [1], the inhibitory constant (Ki) was found to be 6 nM. This compound also displayed an ED50 in the assay with Mus musculus of 6 mg/kg.
For the compound `CCCN1c2ccccc2CC1C1=NCCN1` (stereo not given), the pA2 in assay [2] came to 8.76. The Ki in assay [1] was 1.93 nM. The same compound came in with an ED50 in the assay on Mus musculus of 100 mg/kg.
As to `CN1c2ccccc2C[C@@]1(C)C1=NCCN1`, in assay [3], the pA2 stood at 7.55. The Ki in assay [1] was found to be 3.4 nM. Further, in assay [4], the half-inhibitory concentration (IC50) is given as over 300 nM.
In assay [2], `C[C@@H]1Cc2ccccc2N(C)[C@@H]1C1=NCCN1` showed a pA2 of 5.88. Further, the inhibitory constant (Ki) in assay [1] came to 719 nM.
In assay [1], `c1ccc2c(c1)CCN2C1=NCCN1` showed a Ki of over 1000 nM.
`C[C@@H]1c2ccccc2N(C)[C@@H]1C1=NCCN1`: the pA2 in assay [3] is listed as under 6. Further, the Ki in assay [1] is 6.9 nM. In the assay with Mus musculus, this compound registered a 50% effective dose (ED50) of over 300 mg/kg. This compound also gave an IC50 in assay [4] of 3.29 nM.
In turn, `Cn1c(CC2=NCCN2)cc2ccccc21` returned a Ki in assay [1] of 46.7 nM. In assay [5], this compound yielded a pA2 of 7.48. In the assay with Mus musculus, the ED50 is 100 mg/kg.
In assay [2], `C[C@H]1c2ccccc2N(C)[C@@H]1C1=NCCN1` returned a pA2 of 6.96. In assay [1], this compound yielded a Ki of 72.3 nM. In assay [4], this compound returned an IC50 of over 1000 nM.
`CN1c2c(Cl)cccc2CC1C1=NCCN1` (stereo not given): in assay [3], the pA2 was found to be 8.8. In assay [1], the Ki is 0.72 nM. The same compound displayed an ED50 in the assay with Mus musculus of 0.1 mg/kg.
`C[C@@H]1Cc2ccccc2N[C@@H]1C1=NCCN1` showed a pA2 in assay [2] of under 6. Further, in assay [1], the Ki is over 1000 nM. The same compound yielded an IC50 in assay [4] of over 1000 nM.
In assay [2], `CN1c2ccccc2CCC1C1=NCCN1` (stereo not given) registered a pA2 of 8.13. This compound had a Ki in assay [1] of 1.52 nM.
`CCOCCN1c2ccccc2CC1C1=NCCN1` (stereo not given) showed an inhibition constant (Ki) in assay [1] of 26 nM. Besides, the pA2 in assay [5] worked out at 7.81. The compound further returned an ED50 in the assay with Mus musculus of 20.5 mg/kg.
In turn, `c1ccc2c(c1)CC(C1=NCCN1)N2` (stereo not given) displayed a Ki in assay [1] of 2.11 nM. In assay [5], this compound displayed a pA2 of 8.16.
In assay [2], `CN1c2ccc(Cl)cc2CC1C1=NCCN1` (stereo not given) had a pA2 of 8.56. In assay [1], the inhibition constant (Ki) was 1.9 nM.
`CCCCN1c2ccccc2CC1C1=NCCN1` (stereo not given) registered a Ki in assay [1] of 3.5 nM. The compound also came in with a pA2 in assay [5] of 8.8. For the same compound, the 50% effect level with Mus musculus (ED50) was put at a dose of 4 mg/kg.
`CCC[C@@]1(C2=NCCN2)Cc2ccccc2N1C` had a pA2 in assay [2] of 6.6. Further, in assay [1], the Ki was 260 nM. Moreover, the IC50 in assay [4] is over 1000 nM.
In the assay on Mus musculus, `c1ccc2c(c1)OCC(C1=NCCN1)O2` (stereo not given) [IDAZOXAN] gave an ED50 of 1.6 mg/kg.
The same measure, in the same setting: with `COC(=O)[C@@H]1[C@H]2C[C@H]3c4[nH]c5ccccc5c4CCN3C[C@@H]2CC[C@@H]1O` [YOHIMBINE] the figure was 0.6 mg/kg.
On to `CN1c2ccccc2CC1CC1=NCCN1` (stereo not given), for which the Ki in assay [1] worked out at 355 nM. Moreover, the pA2 in assay [5] is under 6.
For `CN1c2c(Cl)cc(Cl)cc2CC1C1=NCCN1` (stereo not given), in assay [2], the pA2 was 8. Moreover, the Ki in assay [1] is 12.3 nM.
For `Cn1c(C2=NCCN2)cc2ccccc21`, the inhibition constant Ki in assay [1] is reported as over 1000 nM. Moreover, the pA2 in assay [5] is on record as over 6.
In turn, `CN(CC1=NCCN1)c1ccccc1` displayed an inhibition constant (Ki) in assay [1] of 3.9 nM. The pA2 entry in assay [6] was “Agonist”.
In the case of `C=CC[C@@]1(C2=NCCN2)Cc2ccccc2N1C`, the pA2 in assay [3] is listed as 6.96. Further, the Ki in assay [1] was 77 nM. This compound also displayed an IC50 in assay [4] of over 1000 nM.
In assay [2], `CN1c2ccc(Cc3ccccc3)cc2CC1C1=NCCN1` (stereo not given) registered a pA2 of 7.59. Moreover, the Ki in assay [1] was 53.6 nM. The compound also yielded an ED50 in the assay on Mus musculus of over 100 mg/kg.
In turn, `CC(C)N(C[C@@]1(C2=NCCN2)Cc2ccccc2N1C)C(C)C` showed a Ki in assay [1] of 25.1 nM. The IC50 in assay [4] is recorded as 94.8 nM.
In the case of `CCN1c2ccccc2CC1C1=NCCN1` (stereo not given), the pA2 in assay [2] came to 8.91. Also, the Ki in assay [1] is given as 0.91 nM. Besides, the 50% effect level in the assay on Mus musculus (ED50) was put at a dose of 2.6 mg/kg.
`c1ccc2c(c1)CCC(C1=NCCN1)N2` (stereo not given): the pA2 in assay [2] stood at 8.03. For the same compound, the inhibition constant (Ki) in assay [1] was 13.8 nM.
As to `c1ccc(N2c3ccccc3CC2C2=NCCN2)cc1` (stereo not given), the Ki in assay [1] is reported as 4.2 nM. Besides, in assay [7], the pA2 entry was “Agonist”.
Turning to `c1ccc(CN2c3ccccc3CC2C2=NCCN2)cc1` (stereo not given), in assay [2], the pA2 turned out to be 7.93. Moreover, the Ki in assay [1] is 2.3 nM. Further, the ED50 in the assay with Mus musculus amounted to 7 mg/kg.

For the origin of these results see ChEMBL document CHEMBL1123827, “Alpha 2-adrenergic agonists/antagonists: the synthesis and structure-activity relationships of a series of indolin-2-yl and tetrahydroquinolin-2-yl imidazolines” (J Med Chem, 1987).
